According to ChEMBL document CHEMBL3232876, “Novel R-(+)-limonene-based thiosemicarbazones and their antitumor activity against human tumor cell lines” (Eur J Med Chem, 2014):
Active and inactive are the calls of the source. The calls are words filed in the database; no cut-off is given here.

Key:
[1] = Growth inhibition of human UACC62 cells after 48 hrs by sulforhodamine B assay; format: functional; conditions: UACC-62, 48 h
Procedure, shortened: (§1)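 Tumour lines from NCI and Vero from the Rio de Janeiro Cell Bank, grown in RPMI 1640 with 5% fetal bovine serum, with penicillin:streptomycin added to experimental cultures. Each compound was tested at four 10-fold dilutions; sulforhodamine B staining at time zero and 48 h. Proliferation was calculated against T0 and drug-free controls, and GI50 came from sigmoidal regression of the concentration-response curves. Representative experiment in triplicate.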

U-251 = experiment: Growth inhibition of human U251 cells after 48 hrs by sulforhodamine B assay; format: functional; conditions: U-251, 48 h; procedure, shortened: as §1
PC-3 [2] = experiment: Growth inhibition of human PC3 cells after 48 hrs by sulforhodamine B assay; format: functional; conditions: PC-3, 48 h; procedure, shortened: as §1
MCF7 = experiment: Growth inhibition of human MCF7 cells after 48 hrs by sulforhodamine B assay; format: functional; conditions: MCF7, 48 h; procedure, shortened: as §1
[3] = Growth inhibition of human NCI-ADR-RES cells after 48 hrs by sulforhodamine B assay; format: functional; procedure, shortened: as §1
[4] = (§2) Growth inhibition of African green monkey Vero cells after 48 hrs by sulforhodamine B assay; format: cell-based; conditions: chlorocebus sabaeus, Vero cells; procedure, shortened: as §1
Vero = experiment: as §2; format: cell-based; conditions: chlorocebus sabaeus, vero, 48 h; procedure, shortened: as §1
PC-3 [5] = experiment: Cytotoxicity against human PC3 cells assessed as cell death after 48 hrs by sulforhodamine B assay; format: functional
Procedure, shortened: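 NCI-supplied tumour cells in RPMI 1640 with 5% fetal bovine serum; experimental cultures also had penicillin:streptomycin. Cells were exposed for 48 h to four 10-fold concentrations (0.25 to 250 […]), with readings at time zero and at 48 h. LC50 (concentration giving 50% cell death) came from sigmoidal regression of concentration–response curves.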

[6] = Growth inhibition of human OVCAR3 cells after 48 hrs by sulforhodamine B assay; format: functional; conditions: OVCAR-3, 48 h; procedure, shortened: as §1
786-0 = experiment: Growth inhibition of human 786-0 cells after 48 hrs by sulforhodamine B assay; format: functional; conditions: 786-0, 48 h; procedure, shortened: as §1
HT-29 = experiment: Growth inhibition of human HT-29 cells after 48 hrs by sulforhodamine B assay; format: functional; conditions: HT-29, 48 h; procedure, shortened: as §1
NCI-H460 = experiment: Growth inhibition of human NCI-H460 cells after 48 hrs by sulforhodamine B assay; format: functional; conditions: NCI-H460, 48 h; procedure, shortened: as §1
K562 = experiment: Growth inhibition of human K562 cells after 48 hrs by sulforhodamine B assay; format: functional; conditions: K562, 48 h; procedure, shortened: as §1
[7] = Ratio of compound GI50 to paclitaxel GI50 for African green monkey Vero cells; format: ADME, cell-based; conditions: chlorocebus sabaeus, read-out: RatioGI50

CC1=CC[C@H](C(C)(C)NC(=S)N/N=C/c2ccccc2)CC1
GI50 [1]: 31.6 µM
TGI [1]: > 100 µM
GI50 (U-251): 26.3 µM
TGI (U-251): 71.4 µM
GI50 (PC-3 [2]): 1300 nM
TGI (PC-3 [2]): 5.7 µM
GI50 (MCF7): 8.4 µM
TGI (MCF7): 84.4 µM
GI50 [3]: > 100 µM
TGI [3]: > 100 µM
GI50 at 48 h [4]: 20.5 µM
TGI (Vero): > 100 µM
Activity (PC-3 [5]): Active
GI50 [6]: 8.7 µM
TGI [6]: 20.6 µM
GI50 (786-0): 9.9 µM
TGI (786-0): 67 µM
GI50 (HT-29): 8.8 µM
TGI (HT-29): 22.2 µM
GI50 (NCI-H460): 13 µM
TGI (NCI-H460): 53.9 µM
GI50 (K562): 6.3 µM
TGI (K562): 47.6 µM

CC1=CC[C@H](C(C)(C)NC(=S)N/N=C/c2ccc(N(C)C)cc2)CC1
GI50 [1]: 45.1 µM
TGI [1]: > 100 µM
GI50 (U-251): 57.7 µM
TGI (U-251): > 100 µM
GI50 (PC-3 [2]): < 40 nM
TGI (PC-3 [2]): < 0.7 µM
GI50 (MCF7): 26.8 µM
TGI (MCF7): > 100 µM
GI50 [3]: > 100 µM
TGI [3]: > 100 µM
GI50 at 48 h [4]: 75.6 µM
TGI (Vero): > 100 µM
Activity (PC-3 [5]): Active
GI50 [6]: > 100 µM
TGI [6]: > 100 µM
GI50 (786-0): 87 µM
TGI (786-0): > 100 µM
GI50 (HT-29): 46.5 µM
TGI (HT-29): > 100 µM
GI50 (NCI-H460): 53.4 µM
TGI (NCI-H460): > 100 µM
GI50 (K562): 22.6 µM
TGI (K562): > 100 µM

CC1=CC[C@H](C(C)(C)NC(=S)N/N=C/c2ccccc2[N+](=O)[O-])CC1
GI50 [1]: 10.6 µM
TGI [1]: 92.2 µM
GI50 (U-251): 20.2 µM
TGI (U-251): > 100 µM
GI50 (PC-3 [2]): 1700 nM
TGI (PC-3 [2]): 6.4 µM
GI50 (MCF7): 1.2 µM
TGI (MCF7): 94.7 µM
GI50 [3]: 19.2 µM
TGI [3]: > 100 µM
GI50 at 48 h [4]: 21.6 µM
TGI (Vero): > 100 µM
Activity (PC-3 [5]): Active
GI50 [6]: 8.5 µM
TGI [6]: 25.8 µM
GI50 (786-0): 68.5 µM
TGI (786-0): > 100 µM
GI50 (HT-29): 7.9 µM
TGI (HT-29): 70.8 µM
GI50 (NCI-H460): 5 µM
TGI (NCI-H460): 32.7 µM
GI50 (K562): 0.3 µM
TGI (K562): > 100 µM

CC1=CC[C@H](C(C)(C)NC(=S)N/N=C/c2ccccc2O)CC1
GI50 [1]: 2.8 µM
TGI [1]: 10.8 µM
GI50 (U-251): 6.4 µM
TGI (U-251): 10.6 µM
GI50 (PC-3 [2]): < 40 nM
TGI (PC-3 [2]): 0.9 µM
GI50 (MCF7): 2.2 µM
TGI (MCF7): 17.5 µM
GI50 [3]: 3.7 µM
TGI [3]: 10.9 µM
GI50 at 48 h [4]: 3.1 µM
TGI (Vero): 11.2 µM
CC50 (PC-3 [5]; PC-3, 48 h, read-out: LC50 (the source's name)): 12.3 µM
GI50 [6]: 5.5 µM
TGI [6]: 11.8 µM
GI50 (786-0): 4.6 µM
TGI (786-0): 12.1 µM
GI50 (HT-29): 10.9 µM
TGI (HT-29): 16.6 µM
selectivity ratio [7]: 100
GI50 (NCI-H460): 1.9 µM
TGI (NCI-H460): 8.4 µM
GI50 (K562): 0.8 µM
TGI (K562): > 100 µM

COc1ccc(/C(C)=N/NC(=S)NC(C)(C)[C@H]2CC=C(C)CC2)cc1
GI50 [1]: 95.3 µM
TGI [1]: > 100 µM
GI50 (U-251): 43.4 µM
TGI (U-251): > 100 µM
GI50 (PC-3 [2]): 83600 nM
TGI (PC-3 [2]): > 100 µM
GI50 (MCF7): 5 µM
TGI (MCF7): > 100 µM
GI50 [3]: > 100 µM
TGI [3]: > 100 µM
GI50 at 48 h [4]: > 100 µM
TGI (Vero): > 100 µM
GI50 [6]: 74.9 µM
TGI [6]: > 100 µM
GI50 (786-0): > 100 µM
TGI (786-0): > 100 µM
GI50 (HT-29): 18.7 µM
TGI (HT-29): > 100 µM
GI50 (NCI-H460): 90.6 µM
TGI (NCI-H460): > 100 µM
GI50 (K562): 54 µM
TGI (K562): > 100 µM

CC1=CC[C@H](C(C)(C)NC(=S)N/N=C/c2cccc(Cl)c2)CC1
GI50 [1]: 9 µM
TGI [1]: 39.8 µM
GI50 (U-251): 7.9 µM
TGI (U-251): 35.8 µM
GI50 (PC-3 [2]): 600 nM
TGI (PC-3 [2]): 6.6 µM
GI50 (MCF7): 8 µM
TGI (MCF7): 61 µM
GI50 [3]: 67.5 µM
TGI [3]: > 100 µM
GI50 at 48 h [4]: 14.8 µM
TGI (Vero): > 100 µM
GI50 [6]: 13.6 µM
TGI [6]: 80.5 µM
GI50 (786-0): 9.2 µM
TGI (786-0): 26.9 µM
GI50 (HT-29): 7.9 µM
TGI (HT-29): 53 µM
GI50 (NCI-H460): 1.4 µM
TGI (NCI-H460): 21.4 µM
GI50 (K562): 5.4 µM
TGI (K562): > 100 µM

CC1=CC[C@H](C(C)(C)NC(=S)N/N=C(\C)c2ccccc2)CC1
GI50 [1]: > 100 µM
TGI [1]: > 100 µM
GI50 (U-251): > 100 µM
TGI (U-251): > 100 µM
GI50 (PC-3 [2]): > 100000 nM
TGI (PC-3 [2]): > 100 µM
GI50 (MCF7): 20.7 µM
TGI (MCF7): > 100 µM
GI50 [3]: > 100 µM
TGI [3]: > 100 µM
GI50 at 48 h [4]: > 100 µM
TGI (Vero): > 100 µM
GI50 [6]: > 100 µM
TGI [6]: > 100 µM
GI50 (786-0): > 100 µM
TGI (786-0): > 100 µM
GI50 (HT-29): 29.5 µM
TGI (HT-29): > 100 µM
GI50 (NCI-H460): > 100 µM
TGI (NCI-H460): > 100 µM
GI50 (K562): > 100 µM
TGI (K562): > 100 µM

CC1=CC[C@H](C(C)(C)NC(=S)N/N=C/c2ccc(F)cc2)CC1
GI50 [1]: > 100 µM
TGI [1]: > 100 µM
GI50 (U-251): > 100 µM
TGI (U-251): > 100 µM
GI50 (PC-3 [2]): < 40 nM
TGI (PC-3 [2]): < 0.9 µM
GI50 (MCF7): > 100 µM
TGI (MCF7): > 100 µM
GI50 [3]: > 100 µM
TGI [3]: > 100 µM
GI50 at 48 h [4]: > 100 µM
TGI (Vero): > 100 µM
GI50 [6]: > 100 µM
TGI [6]: > 100 µM
GI50 (786-0): > 100 µM
TGI (786-0): > 100 µM
GI50 (HT-29): > 100 µM
TGI (HT-29): > 100 µM
GI50 (NCI-H460): > 100 µM
TGI (NCI-H460): > 100 µM
GI50 (K562): > 100 µM
TGI (K562): > 100 µM

COc1ccc(/C=N/NC(=S)NC(C)(C)[C@H]2CC=C(C)CC2)cc1
GI50 [1]: 13.3 µM
TGI [1]: 70.4 µM
GI50 (U-251): 11.4 µM
TGI (U-251): 71.9 µM
GI50 (PC-3 [2]): < 40 nM
TGI (PC-3 [2]): 1.2 µM
GI50 (MCF7): 31.2 µM
TGI (MCF7): 37.7 µM
GI50 [3]: 43.8 µM
TGI [3]: 50.4 µM
GI50 at 48 h [4]: 12.2 µM
TGI (Vero): 70.1 µM
Activity (PC-3 [5]): Active
GI50 [6]: 7.9 µM
TGI [6]: 21.2 µM
GI50 (786-0): 8.9 µM
TGI (786-0): 29.6 µM
GI50 (HT-29): 8.4 µM
TGI (HT-29): 33.6 µM
GI50 (NCI-H460): 22.5 µM
TGI (NCI-H460): 47.8 µM
GI50 (K562): 1.5 µM
TGI (K562): 30.7 µM
